As usually defined, the Ki is the equilibrium dissociation constant of an inhibitor or competing ligand from its target. A higher Ki goes with weaker binding.

The source made the active and inactive calls. No cut-off for these calls is given here.

8 molecules from ChEMBL document CHEMBL2163303, “The development of first Staphylococcus aureus SplB protease inhibitors: phosphonic analogues of glutamine” (Bioorg Med Chem Lett, 2012) can be followed below.

The nature of assay [1]: Ratio of rate of irreversible step k2 to Ki for subtilisin using fluorogenic Suc-Ala-Ala-Pro-Phe-AMC as substrate by spectrofluorometry. The method, boiled down: (§1)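 Run in 0.1 M HEPES, 0.5 M NaCl, 0.03% Triton X-100, pH 7.5, 37 °C, with chymotrypsin at 3 nM or subtilisin at 5 nM. Enzyme added to Suc-Ala-Ala-Pro-Phe-AMC plus excess inhibitor, read at Ex 350/Em 460 nm. k_obs taken from progress curves; k2/Ki derived via a Km-corrected irreversible-inhibition model.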

The nature of assay [2]: Ratio of rate of irreversible step k2 to Ki for chymotrypsin using fluorogenic Suc-Ala-Ala-Pro-Phe-AMC as substrate by spectrofluorometry. In outline: as §1
Assay [3] addresses T1, Serine protease SplB (Staphylococcus aureus) (UniProt Q53781).
T1 sequence (whole entry): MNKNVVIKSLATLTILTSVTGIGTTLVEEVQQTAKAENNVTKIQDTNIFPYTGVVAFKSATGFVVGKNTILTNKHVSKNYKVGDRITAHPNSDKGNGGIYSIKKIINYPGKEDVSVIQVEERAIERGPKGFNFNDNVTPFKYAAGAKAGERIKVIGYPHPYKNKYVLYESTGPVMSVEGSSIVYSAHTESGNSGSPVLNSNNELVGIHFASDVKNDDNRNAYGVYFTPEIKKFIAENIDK
In words: Ratio of rate of irreversible step k2 to Ki for Staphylococcus aureus SplB using fluorogenic […] as substrate up to 200 uM by spectrofluorometry. In outline: (§2)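 Enzyme added to substrate plus excess inhibitor in 0.1 M Tris-HCl, 0.01% Triton X-100, pH 7.6, 37 °C; SplB at 100 nM. Ac-Trp-Glu-Leu-Gln-ACC read at Ex 355/Em 460 nm. Pseudo-first-order k_obs taken from progress curves; k2/Ki fitted using substrate Km.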

Assay [4] has as its target T2, Serine protease SplB (Staphylococcus aureus, UniProt Q53781).
T2 sequence (Q53781 whole entry): T1 sequence (whole entry)
In words: Inhibition of Staphylococcus aureus SplB using fluorogenic […] as substrate by spectrofluorometry. In outline:
as §2

Assay [5] can be described thus: Inhibition of subtilisin using fluorogenic Suc-Ala-Ala-Pro-Phe-AMC as substrate by spectrofluorometry. The method, boiled down: as §1
Assay [6] in a line: Inhibition of chymotrypsin using fluorogenic Suc-Ala-Ala-Pro-Phe-AMC as substrate by spectrofluorometry. The method, boiled down:
as §1

For assay [7], the target named is T1, Serine protease SplB (Staphylococcus aureus). The experiment in a line: Inhibition of Staphylococcus aureus SplB using fluorogenic […] as substrate up to 200 uM by spectrofluorometry. The method, boiled down: as §2

As for `CCc1ccc(OP(=O)(Oc2ccc(CC)cc2)C(CCC(N)=O)NC(=O)OCc2ccccc2)cc1` (racemic), the Ratio in assay [1], in assay [2] and in assay [3] was less than 10 M⁻¹ s⁻¹ throughout. Moreover, the Ki in assay [4], in assay [5] and in assay [6] was greater than 200 µM throughout. The inhibition result in assay [7] is “inactive”.
As for `COc1ccc(OP(=O)(Oc2ccc(OC)cc2)C(CCC(N)=O)NC(=O)OCc2ccccc2)cc1` (racemic), the Ratio was 33 M⁻¹ s⁻¹ in assay [1], less than 10 M⁻¹ s⁻¹ in assay [2] and less than 10 M⁻¹ s⁻¹ in assay [3]. For the same molecule, the figures for the Ki in assay [4], in assay [5] and in assay [6] were greater than 200 µM, 111 µM and greater than 200 µM, respectively. Moreover, in assay [7], the inhibition entry is “inactive”.
Regarding `CCc1ccc(OP(=O)(Oc2ccc(CC)cc2)C(CCC(N)=O)NC(=O)C(CC(C)C)NC(=O)OCc2ccccc2)cc1` (mixture of isomers), the Ratio in assay [1], in assay [2] and in assay [3] was less than 10 M⁻¹ s⁻¹ throughout. The Ki in assay [4], in assay [5] and in assay [6] was greater than 200 µM throughout. The inhibition entry in assay [7] is “inactive”.
Take `CC(C)CC(NC(=O)OCc1ccccc1)C(=O)NC(CCC(N)=O)P(=O)(Oc1ccc(C(C)(C)C)cc1)Oc1ccc(C(C)(C)C)cc1` (racemic): the Ratio in assay [1], in assay [2] and in assay [3] was less than 10 M⁻¹ s⁻¹ each time. Also, the Ki in assay [4], in assay [5] and in assay [6] was greater than 200 µM in each case. Moreover, the inhibition result in assay [7] is “inactive”.
Consider `COc1ccc(OP(=O)(Oc2ccc(OC)cc2)C(CCC(N)=O)NC(=O)C(CC(C)C)NC(=O)OCc2ccccc2)cc1` (mixture of isomers), for which the Ratio is 57 M⁻¹ s⁻¹ in assay [1], less than 10 M⁻¹ s⁻¹ in assay [2] and less than 10 M⁻¹ s⁻¹ in assay [3]. For the same molecule, the inhibitory constant (Ki) in assay [4] was greater than 200 µM; in assay [5], 35 µM; in assay [6] it was greater than 200 µM. Further, the inhibition entry in assay [7] is “inactive”.
Regarding `CC(C)(C)c1ccc(OP(=O)(Oc2ccc(C(C)(C)C)cc2)C(CCC(N)=O)NC(=O)OCc2ccccc2)cc1` (racemic), the Ratio in assay [1], in assay [2] and in assay [3] was less than 10 M⁻¹ s⁻¹ each time. Further, the Ki in assay [4], in assay [5] and in assay [6] was greater than 200 µM throughout. Further, in assay [7], the inhibition result is “inactive”.
On to `NC(=O)CCC(NC(=O)OCc1ccccc1)P(=O)(Oc1ccccc1)Oc1ccccc1` (racemic), for which the Ratio in assay [1], in assay [2] and in assay [3] was less than 10 M⁻¹ s⁻¹ in each case. For the same molecule, the Ki in assay [4], in assay [5] and in assay [6] was greater than 200 µM in each case. For the same molecule, in assay [7], the inhibition entry was “inactive”.
As to `CC(C)CC(NC(=O)OCc1ccccc1)C(=O)NC(CCC(N)=O)P(=O)(Oc1ccccc1)Oc1ccccc1` (mixture of isomers), the Ratio in assay [1], in assay [2] and in assay [3] was less than 10 M⁻¹ s⁻¹ each time. Besides, the Ki in assay [4], in assay [5] and in assay [6] was greater than 200 µM each time. For the same molecule, the inhibition entry in assay [7] was “inactive”.
